According to paper PMC9148379 (Alzheimer's & Dementia, 2021):
Like-named read-outs stand apart in the source and are kept apart here.

Legend:
[1] = Experiment 7: two-week intermediate storage in the fridge; format: in vitro ADME, human; settings: EDTA plasma, 2 weeks at −20°C before −80°C; six Aβ assays
[2] = Experiment 8: aliquot freeze-thawing; format: in vitro ADME, human; settings: EDTA plasma; for impact of sample freeze–thawing (up to four cycles) on values: six Aβ assays
In short: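 Human EDTA plasma subjected to repeated freeze–thaw was compared with reference aliquots (centrifuged 1800 × g at room temperature after 30 min standing at room temperature, aliquoted immediately, stored at −80°C). Each value was normalized to its reference as %recovery, and the group median per condition was taken. A median change >10% was deemed relevant. GFAP was measured with the pre-commercial Simoa Neurology 4-Plex E kit.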

[3] = cited from earlier work; for time from which levels in whole blood at RT started declining: different assays than used in this study
[4] = cited from earlier work
[5] = cited from earlier work; remark: listed apart in the source
[6] = format: in vitro ADME, human; settings: EDTA whole blood, Simoa N3PA

Row | Substance | decrease of values after two‐week intermittent storage at −20°C [1] | impact of sample freeze–thawing (up to four cycles) on values [2] | time from which levels in whole blood at RT started declining ([3]; ref 33) | time from which levels in whole blood at RT started declining ([3]; ref 36) | time from which levels in separated plasma decline at RT [4] | median recovery after four additional freeze–thaw cycles, other biomarkers ([2]; GFAP by Simoa N4PE) | change at the second freeze–thaw cycle ([2]; Simoa N4PE) | plasma levels at freeze–thaw cycle 4 [5] | median recovery, tubes held at RT for 3 hours pending centrifugation ([6]; 3 hours) | median recovery, tubes held at RT for 24 hours pending centrifugation ([6]; 24 hours) | time for which t‐tau was stable prior to centrifugation ([3]; other t‐tau assays)
1 | Aβ40: endogenous amyloid beta 40 peptide measured in blood as Alzheimer's disease biomarker | did not | did not impact | 1 h | 48 h | 8 h | – | – | – | – | – | –
2 | Aβ42: endogenous amyloid beta 42 peptide measured in blood as Alzheimer's disease biomarker | did not | did not impact | 1 h | 6 h | 6 h | – | – | – | – | – | –
3 | glial fibrillary acidic protein [GFAP] | – | – | – | – | – | 113% | no change | remained stable | – | – | –
4 | total tau [t‐tau] | – | – | – | – | – | – | – | – | 83% | 49% | up to 6 hours
